# According to paper PMC6421538 (ACS Medicinal Chemistry Letters, 2019):
# Where “and” joins values, the source holds several entries; their conditions need not be identical. Equal entries are not always repeated. Where two headings read alike, the source gives them in different places.
# Experiments:
# Aβ1–37 and Aβ1–38 = assay: urea gel Western blotting of Aβ species; type: cell-based
# total Aβ1–x = total Aβ1–x formation; type: cell-based
# hERG ion channel = hERG ion channel (Homo sapiens, UniProt Q12809); assay: hERG patch-clamp electrophysiology; type: cell-based
# hERG ion channel, sequence (Q12809 whole entry): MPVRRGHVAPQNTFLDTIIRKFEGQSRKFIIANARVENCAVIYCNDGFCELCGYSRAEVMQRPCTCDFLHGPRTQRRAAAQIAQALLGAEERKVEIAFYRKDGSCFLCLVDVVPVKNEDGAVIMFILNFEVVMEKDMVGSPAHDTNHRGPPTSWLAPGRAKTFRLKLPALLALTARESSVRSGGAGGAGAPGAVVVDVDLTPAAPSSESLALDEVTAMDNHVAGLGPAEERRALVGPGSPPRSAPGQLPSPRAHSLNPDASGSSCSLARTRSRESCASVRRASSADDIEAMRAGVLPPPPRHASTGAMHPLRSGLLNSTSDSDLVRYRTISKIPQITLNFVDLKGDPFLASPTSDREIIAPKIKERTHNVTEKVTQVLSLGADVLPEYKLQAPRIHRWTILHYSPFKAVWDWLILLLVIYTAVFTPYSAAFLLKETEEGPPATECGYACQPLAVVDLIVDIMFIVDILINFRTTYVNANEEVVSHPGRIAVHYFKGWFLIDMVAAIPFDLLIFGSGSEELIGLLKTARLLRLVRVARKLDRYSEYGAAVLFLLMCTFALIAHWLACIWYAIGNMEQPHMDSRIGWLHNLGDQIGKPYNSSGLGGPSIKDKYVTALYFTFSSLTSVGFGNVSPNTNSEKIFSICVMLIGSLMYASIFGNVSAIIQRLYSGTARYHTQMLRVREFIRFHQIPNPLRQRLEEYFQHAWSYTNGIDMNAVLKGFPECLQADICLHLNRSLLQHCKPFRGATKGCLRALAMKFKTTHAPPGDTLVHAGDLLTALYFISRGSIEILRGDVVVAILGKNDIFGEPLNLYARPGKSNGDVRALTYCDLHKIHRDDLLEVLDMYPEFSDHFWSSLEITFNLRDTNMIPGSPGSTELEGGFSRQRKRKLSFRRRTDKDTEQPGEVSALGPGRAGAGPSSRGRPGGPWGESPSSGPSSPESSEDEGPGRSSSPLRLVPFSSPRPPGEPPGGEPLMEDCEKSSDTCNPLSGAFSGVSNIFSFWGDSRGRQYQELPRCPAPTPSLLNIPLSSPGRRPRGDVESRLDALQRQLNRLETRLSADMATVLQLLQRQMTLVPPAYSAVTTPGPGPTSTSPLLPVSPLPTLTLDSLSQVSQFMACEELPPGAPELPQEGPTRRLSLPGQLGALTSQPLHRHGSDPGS
# CYP3A4 [1] = target: T1, CYP3A4 (Homo sapiens, UniProt P08684); assay: CYP 3A4 HLM time-dependent inhibition; type: in vitro ADME
# T1 sequence (P08684 whole entry): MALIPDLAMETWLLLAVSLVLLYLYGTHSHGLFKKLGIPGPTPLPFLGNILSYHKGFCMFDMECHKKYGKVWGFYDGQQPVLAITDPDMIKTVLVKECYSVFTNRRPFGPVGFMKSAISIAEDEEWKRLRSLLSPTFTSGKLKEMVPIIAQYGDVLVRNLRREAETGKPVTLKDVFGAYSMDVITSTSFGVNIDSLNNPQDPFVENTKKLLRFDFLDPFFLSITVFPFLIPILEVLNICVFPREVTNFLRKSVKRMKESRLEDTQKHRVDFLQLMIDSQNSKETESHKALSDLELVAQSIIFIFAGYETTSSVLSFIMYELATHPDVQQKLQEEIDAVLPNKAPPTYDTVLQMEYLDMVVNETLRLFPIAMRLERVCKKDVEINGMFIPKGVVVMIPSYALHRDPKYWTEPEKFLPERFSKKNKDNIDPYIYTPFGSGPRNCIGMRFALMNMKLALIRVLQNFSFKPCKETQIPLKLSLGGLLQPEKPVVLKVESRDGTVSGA
# [2] = in vitro biotransformation assays; type: in vitro ADME
# [3] = 4 day oral dosing study in rats; type: in vivo
# rabbit telemetry study = type: in vivo
# Caco-2 permeability = type: in vitro ADME; details: human
# acute oral dose in dogs = type: in vivo
# How it was run: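 Dogs received a single acute oral dose of 300 mg/kg. Bilirubin and other clinical pathology were assessed, and plasma Cmax and AUC were measured. Margins were taken relative to projected human Cmax and AUC at the efficacious clinical dose.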
# CYP3A4 [4] = target: T1, CYP3A4; assay: recombinant CYP3A4 inhibition; type: in vitro ADME
# How it was run: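 Recombinant human CYP3A4 was incubated with the test compound for 30 min, and an IC50 was determined.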
# [5] = test system: rest of the CYP isoforms tested (other than the CYP2C subfamily); assay: CYP inhibition in human liver microsomes, rest of isoforms; type: in vitro ADME
# Aβ peptide species = details: intravenous administration; cited from earlier work
# [6] = cited from earlier work
# pharmacokinetics in rat = details: Sprague-Dawley, in vivo, iv, 2 mg/kg
# [7] = projected human PK and dose; details: 110 mg QD, steady state
# How it was run: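 Human PK was predicted by allometric scaling of rat, dog and cynomolgus monkey PK, then combined with a rat PK/PD indirect response model.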
# CYP2C subfamily = assay: CYP inhibition in human liver microsomes, CYP2C subfamily; type: in vitro ADME
# [8] = pharmacokinetics in cynomolgus monkey; details: male, in vivo, iv, 1 mg/kg
# H4-APPsw cells = assay: Aβ species in cultured H4-APPsw cells by mass spectrometry; type: cell-based
# [9] = hemodynamics in conscious rats; type: in vivo; details: any dose studied
# pharmacokinetics in dog = details: male, beagle, in vivo, iv, 1 mg/kg
# [10] = 2-week oral repeat dose toxicity study in rats; type: in vivo
# How it was run: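 Rats received the test compound orally for 2 weeks at 10, 30 and 100 mg/kg in repeat dosing. Endpoints included signs of stress, food consumption, duodenal histology for Notch-related goblet cell metaplasia, and liver for hepatotoxicity and necrosis.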
# CYP3A4 mRNA = CYP3A4 mRNA induction in cryopreserved primary human hepatocytes; type: cell-based; details: 3.3–10 μM
# [11] = single oral doses 10 to 1200 mg, multiweek daily 50 to 200 mg
compound,measurement,setting,value
CNc1nc(Nc2ccc(-n3cncn3)c(OC)c2)nc(-c2ccccc2)n1 [Compound 1],levels of Aβ1–37 and Aβ1–38,Aβ1–37 and Aβ1–38,increased levels
same,effect on total Aβ1–x formation,total Aβ1–x,No effect
"CNc1nc(Cc2ccccc2)nc(Nc2ccc(-n3cnc(C)c3)c(OC)c2)n1 [Compound 2, 6-benzyl-N2-(3-methoxy-4-(4-methyl-1H-imidazol-1-yl)phenyl)-N4-methyl-1,3,5-triazine-2,4-diamine]",hERG inhibition,hERG ion channel; in words,potent hERG inhibition
same,CYP3A4 inhibition,CYP3A4 [1]; in words,potent and time-dependent CYP3A4 inhibition
CNc1nc(Nc2ccc(-n3cnc(Cl)c3)c(OC)c2)nc2c1CC[C@H]2c1ccccc1 [Compound 3],metabolism,[2],confined to N-demethylation and monohydroxylation of the D-ring
same,tissue examination finding,"[3]; 4 days oral, 10, 30, and 100 mg/kg",hepatocellular necrosis at all doses studied
same,plasma bilirubin finding,"[3]; 4 days oral, all doses, visibly yellow plasma",increase in unconjugated bilirubin
same,safety margin vs the hERG NOAEL,rabbit telemetry study; rabbit telemetry,40 fold
"CNc1nc(Nc2ccc(-n3cnc(C)n3)c(OC)c2)nc2c1CC[C@H]2c1ccc(F)cc1 [Compound 4, (S)-7-(4-fluorophenyl)-N^2-(3-methoxy-4-(3-methyl-1H-1,2,4-triazol-1-yl)phenyl)-N^4-methyl-6,7-dihydro-5H-cyclopenta[d]pyrimidine-2,4-diamine]",Papp,Caco-2 permeability,3.5 ×10⁻⁶ cm/s
same,margin in Cmax to the projected efficacious clinical dose,acute oral dose in dogs; 300 mg/kg,43 fold
same,tolerability,acute oral dose in dogs; acute oral dose of 300 mg/kg,tolerated with no significant changes in bilirubin levels or other clinical pathological assessments
same,IC50,CYP3A4 [4],0.51 µM
same,IC50,[5],> 17 µM
same,distribution among Aβ peptide species in rat brain and CSF,Aβ peptide species,same distribution among Aβ peptide species was recapitulated
same,ALT finding,[6]; 200 mg for 24 days,ALT elevations were observed
same,tolerability,[6]; dosed acutely,well tolerated
same,Aβ1–37 and Aβ1–38 in plasma and CSF,[6]; [11],dose-dependent increase
same,Aβ1–42 and Aβ1–40 in plasma and CSF,[6]; [11],decrease
same,total Aβ1–x in plasma and CSF,[6]; [11],no change
same,clearance at 24 h,pharmacokinetics in rat,11.2 ± 0.4 mL/min/kg
same,total Aβ1–x,"total Aβ1–x; concentrations up to 10 μM, Aβ1–x ELISA, H4-APPsw cells",unchanged
same,change in QTcf,"rabbit telemetry study; unconscious rabbits, 3 mg/kg",no change
same,exposure,"rabbit telemetry study; unconscious rabbits, 10 mg/kg",50 µM
same,hemodynamic effects,"rabbit telemetry study; unconscious rabbits, doses of 10 mg/kg and higher",increased blood pressure and decreased heart rate
same,AMES result,AMES,negative
same,projected human brain Aβ1–42 reduction,[7],31%
same,CYP2C subfamily IC50s,CYP2C subfamily,single digit micromolar
same,clearance at 24 h,[8],31.3 ± 9.5 mL/min/kg
same,fold less potent at hERG than compound 3,hERG ion channel,6 fold
same,CYP 3A4 HLM time-dependent inhib. KI,CYP3A4 [1]; HLM,82.5 µM and 83 µM
same,change in Aβ1–37 and Aβ1–38,H4-APPsw cells,corresponding increase
same,change in Aβ1–42 and Aβ1–40,H4-APPsw cells,large decrease
same,"hemodynamic effects (blood pressure, heart rate)",[9],not seen
same,clearance at 24 h,pharmacokinetics in dog,12.5 ± 1.2 mL/min/kg
same,Notch-related goblet cell metaplasia in the duodenum,[10]; 2-week oral,no Notch-related goblet cell metaplasia
same,bilirubin finding,[10]; 2-week oral,"minimal, nontoxicologically significant bilirubin elevation"
same,hepatotoxicity or necrosis,[10]; 2-week oral,no hepatotoxicity or necrosis was observed
same,tolerability,"[10]; 2-week oral, 10, 30, and 100 mg/kg",well tolerated
same,findings in high dose group,"[10]; 2-week, 100 mg/kg oral",stress and reduced food consumption effects
same,margin over the projected human efficacious exposure at the NOAEL,"[10]; 2-week, NOAEL 30 mg/kg, vs 4 μM·h",48 fold
same,elevation of CYP3A4 mRNA,CYP3A4 mRNA,36–43%
